In the library only some 3.5% were active in any assay of this set; here they are far more common.
MrgX1 antag = antagonists of human MrgX1 receptor, primary screen, HEK293 cells, Fluo-4 calcium flux | B-score at 10 µM | BAM8-22 antagonism; hits give low values | actives 1.3% (n = 310,000) | Mas-related G-protein coupled receptor member X1 (Homo sapiens), Q96LB2;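 active = calcium-response B-score plate-corrected more than 3 library SD below zero, starting fluorescence within 5 deviations, no agonist response on first addition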;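 also: peak minus trough fluorescence over baseline after final BAM8-22 challenge near maximal dose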
Target sequence (Q96LB2 whole entry, looked up): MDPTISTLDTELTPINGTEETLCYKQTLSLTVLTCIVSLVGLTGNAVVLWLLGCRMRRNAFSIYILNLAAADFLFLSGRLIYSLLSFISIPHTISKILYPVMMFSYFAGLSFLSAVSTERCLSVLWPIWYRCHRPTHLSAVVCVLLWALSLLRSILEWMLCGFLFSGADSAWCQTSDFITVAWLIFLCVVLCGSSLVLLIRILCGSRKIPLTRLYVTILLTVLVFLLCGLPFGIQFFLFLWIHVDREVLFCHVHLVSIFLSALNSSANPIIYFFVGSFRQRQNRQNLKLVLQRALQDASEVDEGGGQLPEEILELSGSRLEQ
MrgX1 allo act = positive allosteric modulators of MrgX1, primary screen, HEK293 cells, Fluo-4 calcium flux. Mas-related G-protein coupled receptor member X1 (Homo sapiens), Q96LB2. FDSS; hits give high values. B-score at 10 µM. actives 0.63% (n = 310,000);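 active = plate-corrected calcium response at least 3 library SD above typical, normal starting fluorescence, not activating the receptor alone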;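 also: compound read alongside a low EC10 to EC30 dose of BAM8-22 agonist; peak minus trough fluorescence over baseline measured at the second addition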
RGS4 pot = RGS4 potentiators or activators, primary screen, cell-based, HEK293 M3R inducible RGS4, calcium flux. B-score at 10 µM. actives 0.92% (n = 310,000). carbachol calcium flux Fluo4; hits give low values;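 active = B-score of the integrated calcium signal more than 4 SD below the library mean, with starting fluorescence not abnormally high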;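 also: negative B-score means reduced calcium response which marks RGS4 activation or potentiation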
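Material: M3R-expressing HEK293 line, RGS4 induced by doxycycline | Schedule: Overnight RGS4 induction, 30 min dye load 37 °C, 20 min compound RT | Measured by: Fluo4 fluorescence kinetic imaging of calcium | Read-out: Integrated calcium ratio converted to B score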
RGS4 block = RGS4 inhibitors, primary screen, cell-based, HEK293 M3R inducible RGS4, calcium flux | B-score at 10 µM | Regulator of G-protein signaling 4 (Homo sapiens), P49798 | Fluo-4 calcium flux; hits give high values; triggered by carbachol at its EC20 | actives 0.45% (n = 310,000);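 active = B-score, a plate-corrected calcium signal, over three deviations above library mean, with baseline fluorescence within five deviations of library mean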;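 also: RGS4 expression induced by doxycycline in cells with stable M3 receptor; B-score is computed from the integrated fluorescence ratio over baseline after carbachol; higher B-score means a larger calcium signal and so more RGS4 inhibition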
Target sequence (P49798 whole entry, looked up): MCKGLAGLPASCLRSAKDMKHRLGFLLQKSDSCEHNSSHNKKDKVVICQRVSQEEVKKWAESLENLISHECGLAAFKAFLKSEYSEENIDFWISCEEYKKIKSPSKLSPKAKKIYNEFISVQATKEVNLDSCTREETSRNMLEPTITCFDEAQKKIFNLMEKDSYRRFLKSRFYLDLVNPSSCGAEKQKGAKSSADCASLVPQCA
MrgX1 agonist = agonists of human MrgX1 receptor, primary screen, HEK293 cells, Fluo-4 calcium flux | Mas-related G-protein coupled receptor member X1 (Homo sapiens), Q96LB2 | Fluo-4 calcium fluorescence, agonist mode; hits give high values | B-score at 10 µM | actives 0.44% (n = 310,000) | AID 588627, 2011;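 active = calcium response B-score plate-corrected fluorescence ratio at least 3 library SD, with starting fluorescence B-score inside 5 SD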
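Material: HEK293 cells stably expressing human MrgX1 receptor | Quantity: 15,000 cells per well | Times: Cells plated overnight, dye loaded 0.5 h 37 °C, 0.5 h room temperature | Measured by: Kinetic Fluo-4 NW fluorescence of intracellular calcium | Control set: Positive and negative controls per plate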
RGS4 activ val = reduced carbachol calcium response, RGS4-induced M3R cells, confirmation, RGS4 activator project, cell-based, HEK293 M3R/RGS4 inducible, calcium flux, duplicate; shares compounds with RGS4 pot; carbachol calcium flux Fluo4; inhibition, % at 10 µM; actives 89% (n = 1,100);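 active = inhibition above 3 SD of the buffer control wells, cut at about 41% in these data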;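 also: signal is the integrated peak-minus-minimum Fluo4 fluorescence over baseline ratio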
M3R Ca counter = RGS4 activator counter-screen hit in non-induced cells | shares compounds with RGS4 pot | HEK293 M3R non-induced RGS4, Fluo4 calcium flux; after carbachol challenge at its EC90 | inhibition, % at 10 µM | actives 82% (n = 1,100);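 active = inhibition exceeding 3 SD of buffer-only control wells, cut at about 26% in these data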;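 also: percent drop in integrated peak-minus-baseline over baseline Fluo4 ratio after carbachol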
RGS4 inh valid = enhanced carbachol calcium response, M3R/RGS4 cells, RGS4 inhibitor project, cell-based, validation screen, HEK293 M3R/RGS4, calcium flux; AID 492999, 2010; actives 65% (n = 1,700); calcium response, % at 10 µM; carbachol calcium Fluo-4 fluorescence; carbachol added at its EC20; 0 = buffer wells, 100 = carbachol control; shares compounds with RGS4 block;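 active = duplicate-averaged calcium response above the buffer-only control mean plus 5 SD of those controls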;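 also: integrated fluorescence ratio F max minus min over baseline F0; higher response in RGS4-induced cells means RGS4 inhibition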
M3R Ca ctr = carbachol calcium response in non-induced M3R cells, confirmation, counter-screen for RGS4 inhibitor project, cell-based, HEK293 M3R; carbachol calcium Fluo-4; submaximal (EC20) carbachol stimulus; buffer wells 0%, carbachol control wells 100%; activity (percent), % at 10 µM; actives 20% (n = 1,900); shares compounds with RGS4 block; call rule not given here;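 also: RGS4 induction absent so cells express M3R without RGS4; higher means more calcium signal and flags a non-specific hit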
M3R basal Ca ctr = signal in non-induced cells without carbachol, RGS4 inhibitor counter-screen; shares compounds with RGS4 block; AID 493001; actives 22% (n = 1,900); calcium response (agonist-mode artifact), % at 10 µM; HEK293 M3R/RGS4 non-induced, Fluo-4 calcium, no carbachol; normalised: buffer wells 0%, carbachol wells 100%;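 active = duplicate-averaged calcium rise in uninduced cells above buffer wells' mean plus 5 SD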
MrgX1 ag reconf = MrgX1 receptor agonists, duplicate retest, confirmation, HEK293 cells, Fluo-4 calcium flux | activation, % at 10 µM | Fluo-4 calcium fluorescence, FDSS | shares compounds with MrgX1 agonist | actives 78% (n = 600);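 active = calcium signal rise, corrected for plate position, at least 3 library SD high, with starting brightness within 5 such deviations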
MrgX1 allo conf = MrgX1 positive allosteric modulators, duplicate retest, confirmation, HEK293 cells, Fluo-4 calcium flux | shares compounds with MrgX1 allo act | Fluo-4 calcium fluorescence, FDSS | activation (ratio percentage), % at 10 µM | actives 13% (n = 1,200) | AID 602413, 2012;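 active = ratio at least 3 SD above the weak peptide control, stable starting fluorescence, no direct agonism earlier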;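 also: compound followed by low BAM8-22 agonist challenge near EC20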
MrgX1 antag conf = MrgX1 receptor antagonists, duplicate retest, confirmation, HEK293 cells, Fluo-4 calcium flux. shares compounds with MrgX1 antag. BAM8-22 calcium flux; hits give low values. remaining BAM8-22 calcium response % of control (hits give low values), % at 10 µM. actives 19% (n = 2,300). AID 602420, 2012;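 active = remaining agonist calcium response no higher than 100% minus 3 SD of agonist-only control wells, with starting fluorescence near control levels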;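 also: agonist BAM8-22 given at a near maximal EC90 to ECmax level; peak minus minimum fluorescence divided by baseline after agonist addition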
HEK293 Ca flux = nonspecific calcium signal in parental HEK293, confirmation, counter-screen for MrgX1 antagonist project, parental HEK293 cells, Fluo-4 calcium flux | AID 624111, 2012 | actives 2% (n = 4,000) | fluorescence ratio F(max-min)/F0 at 10 µM | Fluo-4 calcium fluorescence, FDSS | shares compounds with MrgX1 antag;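 active = duplicate-averaged calcium fluorescence ratio at least three times the standard deviation of buffer wells, a nonspecific response in parental cells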
HEK293 Ca counter = calcium response in parental HEK293 cells, primary screen, counter-screen for MrgX1 allosteric activator project, cell-based, Fluo-4 calcium flux, duplicate. Fluo-4 fluorescence ratio; hits give high values. shares compounds with MrgX1 antag. actives 0.4% (n = 4,000). AID 624114, 2012. fluorescence ratio F(max-min)/F0 at 10 µM;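 active = calcium fluorescence ratio, averaged over duplicates, at least 3 SD of the buffer-well ratio, meaning a nonspecific response in receptor-free cells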;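 also: untransfected parental HEK293 lacking MrgX1 used as counterscreen for MrgX1 allosteric activators; fluorescence change taken during the second addition on a kinetic imager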
HEK293 Ca cntr2 = calcium response in parental HEK293 cells, primary screen, counter-screen for MrgX1 agonist project, cell-based, Fluo-4 calcium flux, duplicate, agonist mode; shares compounds with MrgX1 antag; Fluo-4 calcium fluorescence (FDSS); hits give high values; fluorescence ratio F(max-min)/F0 at 10 µM; actives 8.7% (n = 4,000);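 active = calcium fluorescence ratio at least three times the spread of buffer wells, meaning a non-specific response in parental cells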
* marks the source's active call; other numbers are inactive results; i = inactive; . = no result shown.

SMILES	MrgX1 antag	MrgX1 allo act	RGS4 pot	RGS4 block	MrgX1 agonist	RGS4 activ val	M3R Ca counter	HEK293 Ca flux	HEK293 Ca counter	HEK293 Ca cntr2	others
C=CCn1c(SCCN2CCCC2)nc2c([nH]c3ccccc32)c1=O	-4.59*	i	-8.45*	i	i	63.5*	0.0	i	i	i	MrgX1 antag conf=i
CC1(c2ccc(OC(F)F)cc2)NC(=O)N(CC(=O)Nc2ccc(F)cc2)C1=O (configuration not stated)	i	i	i	i	i	.	.	.	.	.
O=C(NNC(=S)Nc1ccccc1)c1cccs1	i	i	i	i	i	.	.	.	.	.
CCN(CC)CC#CC(OC)(c1ccccc1)c1ccccc1	i	8.03*	-9.68*	i	i	92.5*	88.3*	i	i	i	MrgX1 allo conf=i
Cc1ccc(-c2noc(-c3ccccc3C(=O)N3CCOCC3)n2)cc1	i	i	i	i	i	.	.	.	.	.
COc1ccccc1-c1c(C#N)c(N)nc2c1CCc1ccccc1-2	i	12.4*	-7.57*	i	i	89.0*	51.8*	i	i	i	MrgX1 allo conf=i
Cc1ccc2c(c1)N(S(=O)(=O)c1ccc3c(c1)NC(=O)CC(=O)N3)CCO2	i	i	i	i	i	.	.	.	.	.
CCn1c(C)c(CS(=O)(=O)c2ccccc2)[nH]c1=O	i	i	i	6.72*	i	.	.	.	.	.	RGS4 inh valid=23.5%*;M3R Ca ctr=i;M3R basal Ca ctr=7.0%*
COc1cc(/C=C2\SC(=S)N(NS(=O)(=O)c3ccc(C)cc3)C2=O)cc(OC)c1OC	i	i	i	i	i	.	.	.	.	.
COc1cc(OC)cc(C(=O)NC(=S)NNC(=O)[C@H]2C[C@@H]2c2ccccc2)c1	i	i	-11*	i	109*	84.5*	77.3*	i	i	110*	MrgX1 ag reconf=580.2%*
CCCCOc1ccc(C(=O)CCN2CCOCC2)cc1	i	i	i	i	i	.	.	.	.	.
O=C(/C=C/c1ccccn1)c1cc(Cl)cc(Cl)c1O	i	i	i	15.1*	i	.	.	.	.	.	RGS4 inh valid=26.0%*;M3R Ca ctr=63.5%*;M3R basal Ca ctr=i
COc1ccc(NC(=O)c2c(NC(=O)CCC(=O)O)sc3c2CCCCC3)cc1	i	i	i	i	i	.	.	.	.	.	RGS4 inh valid=i;M3R Ca ctr=i;M3R basal Ca ctr=i
Nc1nc2ccc(S(=O)(=O)c3ccc4nc(N)sc4c3)cc2s1	i	i	i	6.3*	i	.	.	.	.	.	RGS4 inh valid=i;M3R Ca ctr=i;M3R basal Ca ctr=i
Cc1nc(Sc2ccccc2)c(C#N)cc1-c1ccccc1	i	6.79*	-10.2*	i	i	94.0*	63.3*	i	i	i	MrgX1 allo conf=i
CCCCC1=CC2=C(c3ccco3)C(=O)C(C)(OC(=O)c3ccc(OC)cc3)C(=O)C2=CN1Cc1ccc(OC)cc1 (configuration not stated)	.	.	i	i	.	.	.	.	.	.
O=S(=O)(c1ccc(-c2ccon2)s1)N1CCCC1	i	i	i	i	i	.	.	.	.	.
O=C1NN(c2ccccc2)C(=O)/C1=C\c1coc2ccc(O)cc2c1=O	i	i	i	7.86*	27.5*	.	.	.	.	.	RGS4 inh valid=30.5%*;M3R Ca ctr=i;M3R basal Ca ctr=i
COc1cccc(C(=O)Nc2nc(-c3ccncc3)cs2)c1	i	i	i	i	i	.	.	.	.	.
Cc1nc(Nc2nc(CSc3nc4ccccc4[nH]3)cc(=O)[nH]2)nc2ccccc12	-5.17*	i	-13*	i	i	61.5*	0.0	i	i	i	MrgX1 antag conf=82.7%*
CCCC1=C(C(=O)OCC)C(/C=C/c2ccccc2)n2ncnc2N1 (configuration not stated)	i	i	i	i	i	.	.	.	.	.
Cc1ccccc1OCCC(=O)OCC(=O)Nc1c(F)cccc1F	i	i	i	i	i	.	.	.	.	.
CCOC(=O)c1cccc(Nc2nc(-c3cccnc3)nc3ccccc23)c1	-4.58*	i	-8.06*	i	i	57.0*	0.0	i	i	i	MrgX1 antag conf=i

Bioassay records deposited in PubChem by Johns Hopkins Ion Channel Center.
